This note sets out measurements from ChEMBL document CHEMBL1136700, “Identification of a broad-spectrum azasordarin with improved pharmacokinetic properties” (Bioorg Med Chem Lett, 2003).

Each structure is given as a SMILES string. In brackets after ≈: the same amount, converted by molar mass.

What all share (assay type): functional
The subject of one assay is Nakaseomyces glabratus. The assay can be described thus: Minimum inhibitory concentration (MIC) to Candida glabrata after 48 hours. The settings on record: Nakaseomyces glabratus, 48 h; read-out: MIC. Summed up:
(§1)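 Antifungal susceptibility read visually; MIC taken as lowest drug concentration giving 90–100% inhibition of visible growth relative to drug-free controls, read over 48 h, or after 24 h where footnoted. Organisms: C. parapsilosis, C. albicans, Cryptococcus neoformans, C. glabrata, Aspergillus fumigatus, Aspergillus flavus.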

The next assay relates to Aspergillus fumigatus. The assay can be described thus: Minimum inhibitory concentration (MIC) to Aspergillus fumigatus after 48 hr. The settings on record: Aspergillus fumigatus, 48 h; read-out: MIC. Put shortly:
as §1

The subject of a further assay is Cryptococcus neoformans. The assay can be described thus: Minimum inhibitory concentration against Cryptococcus neoformans after 48 hours. Summed up:
as §1

The next assay relates to Candida albicans. The assay can be described thus: Minimum inhibitory concentration (MIC) to Candida albicans after 48 hr. Summed up: as §1
The subject of the next assay is Aspergillus flavus. The assay can be described thus: Minimum inhibitory concentration (MIC) against Aspergillus flavus after 24 hours. As to conditions: Aspergillus flavus, 24 h; read-out: MIC. Summed up: as §1
The test system of a further assay is Candida parapsilosis. The assay can be described thus: Minimum inhibitory concentration (MIC) to Candida parapsilosis after 48 hr. As to conditions: Lodderomyces parapsilosis, 48 h; read-out: MIC. Put shortly: as §1

For `COc1ccc(CN2C[C@H](OCC34C[C@@H]5[C@H](C)CC[C@H]5C5(C=O)CC3C=C(C(C)C)[C@@]45C(=O)O)OC[C@H]2C)cc1`, the MIC was < 0.06 µg/mL in the assay on Nakaseomyces glabratus; > 128 µg/mL with Aspergillus fumigatus; 0.5 µg/mL (≈ 0.906 µM) against Cryptococcus neoformans; < 0.06 µg/mL in the assay with Candida albicans; > 128 µg/mL in the assay on Aspergillus flavus; 4 µg/mL (≈ 7.25 µM) with Candida parapsilosis.
Turning to `CC(C)C1=CC2CC3(C=O)[C@@H]4CC[C@@H](C)[C@H]4CC2(CO[C@H]2CN(CC4CC4)[C@H](C)CO2)[C@]13C(=O)O`, the MIC in the assay on Nakaseomyces glabratus is 8 µg/mL (≈ 16.5 µM); in the assay on Aspergillus fumigatus, > 128 µg/mL; with Cryptococcus neoformans it was > 128 µg/mL; in the assay on Candida albicans, 2 µg/mL (≈ 4.12 µM); in the assay with Aspergillus flavus, > 128 µg/mL; with Candida parapsilosis it was > 128 µg/mL.
Consider `CC(C)C1=CC2CC3(C=O)[C@@H]4CC[C@@H](C)[C@H]4CC2(CO[C@H]2CN(c4ccc(Cl)s4)[C@H](C)CO2)[C@]13C(=O)O`, for which the MIC was 0.125 µg/mL (≈ 0.228 µM) in the assay on Nakaseomyces glabratus; > 128 µg/mL with Aspergillus fumigatus; 2 µg/mL (≈ 3.65 µM) in the assay with Cryptococcus neoformans; < 0.06 µg/mL in the assay with Candida albicans; > 128 µg/mL with Aspergillus flavus; > 128 µg/mL in the assay on Candida parapsilosis.
Turning to `C=C(C#N)CN1C[C@H](OCC23C[C@@H]4[C@H](C)CC[C@H]4C4(C=O)CC2C=C(C(C)C)[C@@]34C(=O)O)OC[C@H]1C`, the MIC with Nakaseomyces glabratus was 1 µg/mL (≈ 2.01 µM); in the assay with Aspergillus fumigatus, > 128 µg/mL; in the assay on Cryptococcus neoformans, 4 µg/mL (≈ 8.05 µM); in the assay with Candida albicans, 0.25 µg/mL (≈ 0.503 µM); with Aspergillus flavus, 128 µg/mL (≈ 258 µM); in the assay with Candida parapsilosis, > 128 µg/mL.
As to `C=C(Cl)CN1C[C@H](OCC23C[C@@H]4[C@H](C)CC[C@H]4C4(C=O)CC2C=C(C(C)C)[C@@]34C(=O)O)OCC12CCCC2`, the MIC in the assay with Nakaseomyces glabratus is 0.015 µg/mL (≈ 0.0275 µM); with Aspergillus fumigatus, 8 µg/mL (≈ 14.6 µM); against Cryptococcus neoformans, < 0.008 µg/mL; against Candida albicans it was < 0.008 µg/mL; with Aspergillus flavus, 0.125 µg/mL (≈ 0.229 µM); in the assay with Candida parapsilosis, 0.5 µg/mL (≈ 0.916 µM).
In the case of `CC(C)C1=CC2CC3(C=O)[C@@H]4CC[C@@H](C)[C@H]4CC2(CO[C@H]2CN(Cc4ccccc4Cl)[C@H](C)CO2)[C@]13C(=O)O`, the MIC is 1 µg/mL (≈ 1.8 µM) with Nakaseomyces glabratus; > 128 µg/mL in the assay with Aspergillus fumigatus; 4 µg/mL (≈ 7.19 µM) against Cryptococcus neoformans; < 0.06 µg/mL in the assay on Candida albicans; > 128 µg/mL with Aspergillus flavus; > 128 µg/mL in the assay with Candida parapsilosis.
As to `C=C(Br)CN1C[C@H](OCC23C[C@@H]4[C@H](C)CC[C@H]4C4(C=O)CC2C=C(C(C)C)[C@@]34C(=O)O)OC[C@H]1C`, the MIC in the assay with Nakaseomyces glabratus was 0.125 µg/mL (≈ 0.227 µM); with Aspergillus fumigatus it was 128 µg/mL (≈ 233 µM); with Cryptococcus neoformans it was < 0.06 µg/mL; against Candida albicans, < 0.06 µg/mL; in the assay with Aspergillus flavus it was 4 µg/mL (≈ 7.27 µM); in the assay on Candida parapsilosis, 4 µg/mL (≈ 7.27 µM).
As to `C=C(C)CN1C[C@H](OCC23C[C@@H]4[C@H](C)CC[C@H]4C4(C=O)CC2C=C(C(C)C)[C@@]34C(=O)O)OC[C@H]1C`, the MIC is 0.125 µg/mL (≈ 0.257 µM) with Nakaseomyces glabratus; > 128 µg/mL with Aspergillus fumigatus; 0.125 µg/mL (≈ 0.257 µM) against Cryptococcus neoformans; < 0.06 µg/mL in the assay with Candida albicans; 8 µg/mL (≈ 16.5 µM) in the assay with Aspergillus flavus; 8 µg/mL (≈ 16.5 µM) in the assay on Candida parapsilosis.
Consider `CC(C)C1=CC2CC3(C=O)[C@@H]4CC[C@@H](C)[C@H]4CC2(CO[C@H]2CN(CC=C(Cl)Cl)[C@H](C)CO2)[C@]13C(=O)O`, for which the MIC in the assay with Nakaseomyces glabratus is < 0.06 µg/mL; with Aspergillus fumigatus, > 128 µg/mL; in the assay on Cryptococcus neoformans, 16 µg/mL (≈ 29.6 µM); against Candida albicans it was < 0.06 µg/mL; in the assay on Aspergillus flavus it was > 128 µg/mL; in the assay on Candida parapsilosis, 32 µg/mL (≈ 59.2 µM).
Turning to `C=CC(=O)N1C[C@H](OCC23C[C@@H]4[C@H](C)CC[C@H]4C4(C=O)CC2C=C(C(C)C)[C@@]34C(=O)O)OC[C@H]1C`, the MIC in the assay with Nakaseomyces glabratus was 64 µg/mL (≈ 132 µM); with Aspergillus fumigatus, > 128 µg/mL; in the assay on Cryptococcus neoformans it was 128 µg/mL (≈ 264 µM); in the assay on Candida albicans, 8 µg/mL (≈ 16.5 µM); in the assay with Aspergillus flavus, > 128 µg/mL; in the assay with Candida parapsilosis, > 128 µg/mL.
On to `CC(C)=CCN1C[C@H](OCC23C[C@@H]4[C@H](C)CC[C@H]4C4(C=O)CC2C=C(C(C)C)[C@@]34C(=O)O)OC[C@H]1C`, for which the MIC with Nakaseomyces glabratus is 8 µg/mL (≈ 16 µM); in the assay on Aspergillus fumigatus, > 128 µg/mL; against Cryptococcus neoformans, > 128 µg/mL; in the assay with Candida albicans, 0.25 µg/mL (≈ 0.5 µM); in the assay on Aspergillus flavus, > 128 µg/mL; with Candida parapsilosis, > 128 µg/mL.
Consider `C=C(Cl)CN1C[C@H](OCC23C[C@@H]4[C@H](C)CC[C@H]4C4(C=O)CC2C=C(C(C)C)[C@@]34C(=O)O)O[C@@H]2CCC[C@H]21`, for which the MIC in the assay on Nakaseomyces glabratus is 0.125 µg/mL (≈ 0.235 µM); in the assay on Aspergillus fumigatus it was 64 µg/mL (≈ 120 µM); in the assay on Cryptococcus neoformans, 0.25 µg/mL (≈ 0.47 µM); against Candida albicans it was < 0.06 µg/mL; in the assay on Aspergillus flavus it was 4 µg/mL (≈ 7.52 µM); in the assay with Candida parapsilosis, 4 µg/mL (≈ 7.52 µM).

One may read the MIC as the lowest concentration that inhibits growth of the organism.
